pIC50: −log10 of the molar value.
Legend:
A549 [1] = assay: Induction of apoptosis in human A549 cells assessed as early apoptotic cells at 2 nM after 48 hrs by Annexin V-FITC/propidium iodide staining based flow cytometry (reference value: 1.48%); assay type: functional
HeLa = assay: Antiproliferative activity against human HeLa cells after 48 hrs by MTT assay; assay type: functional, cell-based
Summary of the method: (§1)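 MTT assay: log-phase cells plated at 5 × 10³/well for 24 h, then exposed to a range of test concentrations for 48 h. MTT (5 mg/mL) added for 4 h, formazan dissolved in DMSO, absorbance read at 570 nm. IC50 is the concentration giving 50% growth inhibition, from dose-response curves; at least three independent experiments, mean ± SE.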

A549 [2] = assay: Induction of apoptosis in human A549 cells assessed as late apoptotic cells at 4 nM after 48 hrs by Annexin V-FITC/propidium iodide staining based flow cytometry (reference value: 0.03%); assay type: functional
BJ = assay: Antiproliferative activity against human BJ cells after 48 hrs by MTT assay; assay type: cell-based; summary of the method: as §1
A549 [3] = assay: Induction of mitochondrial membrane disruption in human A549 cells assessed as cells with mitochondrial membrane potential loss at 4 nM after 48 hrs by JC1 staining based flow cytometry (reference value: 0.82%); assay type: functional
[4] = Resistance factor, ratio of IC50 for human A549/CDDP cells to IC50 for human A549 cells; assay type: functional
Summary of the method: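 MTT assay: log-phase cells were seeded at 5 × 10³/well for 24 h, then exposed to a concentration series for 48 h. MTT (5 mg/mL) was added for 4 h, formazan was dissolved in DMSO, and A570 was read. IC50 values came from dose–response curves of at least three independent experiments. Resistance factor = IC50 in the resistant line / IC50 in the parental sensitive line.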

RKO = assay: Growth inhibition of human RKO cells after 48 hrs by MTT assay; assay type: functional, cell-based; summary of the method: as §1
HepG2 = assay: Growth inhibition of human HepG2 cells after 48 hrs by MTT assay; assay type: functional, cell-based; conditions: HepG2, 48 h; summary of the method: as §1
A549 [5] = assay: Induction of apoptosis in human A549 cells assessed as early apoptotic cells at 2 nM after 24 hrs by Annexin V-FITC/propidium iodide staining based flow cytometry (reference value: 0.98%); assay type: functional
A549 [6] = assay: Induction of apoptosis in human A549 cells assessed as live cells at 4 nM after 48 hrs by Annexin V-FITC/propidium iodide staining based flow cytometry (reference value: 98.49%); assay type: functional

## C[Se]c1ccc(N(C)c2nc(C)nc3ccccc23)cc1
A549 [1]
  Activity: 26.51%
HeLa
  pIC50: 8.52
A549 [2]
  Activity: 28.75%
BJ
  pIC50: 7.72
A549 [3]
  Activity: 42.83%
[4]
  Ratio IC50: 4.09
RKO
  pIC50: 8.40
HepG2
  pIC50: 8.40
A549 [5]
  Activity: 16.35%
A549 [6]
  Activity: 10.31%
